According to ChEMBL document CHEMBL3046081, “Phytotoxic effect, uptake, and transformation of biochanin A in selected weed species” (J Agric Food Chem, 2012):
Active and inactive are the calls of the source. The calls are words filed in the database; no cut-off is given here.

Legend:
[1] = system: Root; test: Drug metabolism in Silene noctiflora root assessed as transformation to genistein at 400 uM after 14 days measured per gm of dry weight by LC-MS analysis; assay type: ADME; settings: 336 h
Summary of the method: (§1)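 Pregerminated seeds, 14 per container, transplanted onto 0.5% agar medium containing biochanin A. Grown at 24 ± 1 °C under a 16 h light/8 h dark photoperiod and harvested 14 days after transplanting. Roots and shoots collected separately, blotted, washed twice, then freeze-dried. Tissue extracted by ASE at 40 °C and analysed by LC-ESI-MS against commercial standards. Two replicates per treatment.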

[2] = system: Root; test: Drug metabolism in Echinochloa crus-galli (barnyard grass) root assessed as transformation to genistein at 400 uM after 14 days measured per gm of dry weight by LC-MS analysis; assay type: ADME; settings: 336 h; summary of the method: as §1
[3] = system: Root; test: Drug metabolism in Geranium molle root assessed as transformation to dihydrobiochanin A at 20 uM after 14 days measured per gm of dry weight by LC-MS analysis; assay type: ADME; settings: 336 h; summary of the method: as §1
[4] = system: Root; test: Drug metabolism in Silene noctiflora root assessed as transformation to dihydrobiochanin A at 400 uM after 14 days measured per gm of dry weight by LC-MS analysis; assay type: ADME; settings: 336 h; summary of the method: as §1
[5] = system: Root; test: Drug uptake in Geranium molle root at 400 uM after 14 days measured per gm of dry weight by LC-MS analysis; assay type: ADME; settings: 336 h
Summary of the method: (§2)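 Pregerminated seeds (14 per container) were grown on 20 mL 0.5% agar medium containing biochanin A, at 24 ± 1 °C with a 16 h light/8 h dark cycle. There were two replicates per treatment: 14 containers for S. noctiflora, 9 for G. molle and E. crus-galli. At 14 days, roots and shoots were harvested separately, washed, blotted and freeze-dried. Extraction was ASE at 40 °C, 1600 psi, 3 cycles. Analysis was LC-ESI-MS SIM against standards.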

[6] = system: Root; test: Drug metabolism in Echinochloa crus-galli (barnyard grass) root assessed as transformation to dihydrobiochanin A at 20 uM after 14 days measured per gm of dry weight by LC-MS analysis; assay type: ADME; settings: 336 h; summary of the method: as §1
[7] = system: Root; test: Drug metabolism in Geranium molle root assessed as transformation to pratensein at 20 uM after 14 days measured per gm of dry weight by LC-MS analysis; assay type: ADME; settings: 336 h; summary of the method: as §1
[8] = system: Shoot; test: Drug metabolism in Silene noctiflora shoot assessed as transformation to genistein at 20 uM after 14 days measured per gm of dry weight by LC-MS analysis; assay type: ADME; settings: 336 h; summary of the method: as §1
[9] = system: Silene noctiflora; test: Phytotoxicity against Silene noctiflora assessed as root growth inhibition after 2 weeks by agar medium bioassay; assay type: functional, organism-based; settings: 336 h
Summary of the method: (§3)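 Agar bioassay with eight biochanin A doses (0–400 µM). Seeds were pregerminated 48 h at room temperature, then 10 seedlings (1–2 mm radicle) were placed per Petri dish. Plants grew 2 weeks at 24 ± 1 °C under a 16 h light/8 h dark cycle. Root length was measured, and EC values were taken from a four-parameter log-logistic nonlinear regression fit.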

[10] = system: Root; test: Drug metabolism in Geranium molle root assessed as transformation to genistein at 400 uM after 14 days measured per gm of dry weight by LC-MS analysis; assay type: ADME; settings: 336 h; summary of the method: as §1
[11] = system: Root; test: Drug uptake in Echinochloa crus-galli (barnyard grass) root at 20 uM after 14 days measured per gm of dry weight by LC-MS analysis; assay type: ADME; settings: 336 h; summary of the method: as §2
[12] = system: Shoot; test: Drug uptake in Geranium molle shoot at 20 uM after 14 days measured per gm of dry weight by LC-MS analysis; assay type: ADME; settings: 336 h; summary of the method: as §2
[13] = system: Shoot; test: Drug metabolism in Silene noctiflora shoot assessed as transformation to p-coumaric acid at 400 uM after 14 days measured per gm of dry weight by LC-MS analysis; assay type: ADME; settings: 336 h; summary of the method: as §1
[14] = system: Echinochloa crus-galli; test: Phytotoxicity against Echinochloa crus-galli (barnyard grass) assessed as root growth inhibition at 100 to 400 uM after 2 weeks by agar medium bioassay; assay type: functional, organism-based
Summary of the method: (§4)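 Agar bioassay with eight biochanin A doses (0–400 µM). Seeds were pregerminated 48 h at room temperature, then 10 seedlings were placed per Petri dish and grown 2 weeks at 24 ± 1 °C under a 16 h light/8 h dark cycle. […]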

[15] = system: Shoot; test: Drug metabolism in Echinochloa crus-galli (barnyard grass) shoot assessed as transformation to sissotrin at 20 uM after 14 days measured per gm of dry weight by LC-MS analysis; assay type: ADME; settings: 336 h; summary of the method: as §1
[16] = system: Shoot; test: Drug metabolism in Geranium molle shoot assessed as transformation to sissotrin at 400 uM after 14 days measured per gm of dry weight by LC-MS analysis; assay type: ADME; settings: 336 h; summary of the method: as §1
[17] = system: Geranium molle; test: Phytotoxicity against Geranium molle assessed as root growth inhibition after 2 weeks by agar medium bioassay; assay type: functional, organism-based; settings: 336 h; summary of the method: as §3
[18] = system: Root; test: Drug uptake in Geranium molle root at 20 uM after 14 days measured per gm of dry weight by LC-MS analysis; assay type: ADME; settings: 336 h; summary of the method: as §2
[19] = system: Root; test: Drug metabolism in Echinochloa crus-galli (barnyard grass) root assessed as transformation to pratensein at 20 uM after 14 days measured per gm of dry weight by LC-MS analysis; assay type: ADME; settings: 336 h; summary of the method: as §1
[20] = system: Root; test: Drug uptake in Echinochloa crus-galli (barnyard grass) root at 400 uM after 14 days measured per gm of dry weight by LC-MS analysis; assay type: ADME; settings: 336 h; summary of the method: as §2
[21] = system: Shoot; test: Drug metabolism in Echinochloa crus-galli (barnyard grass) shoot assessed as transformation to dihydrobiochanin A at 20 uM after 14 days measured per gm of dry weight by LC-MS analysis; assay type: ADME; settings: 336 h; summary of the method: as §1
[22] = system: Root; test: Drug uptake in Silene noctiflora root at 20 uM after 14 days measured per gm of dry weight by LC-MS analysis; assay type: ADME; settings: 336 h; summary of the method: as §2
[23] = system: Shoot; test: Drug metabolism in Echinochloa crus-galli (barnyard grass) shoot assessed as transformation to dihydrobiochanin A at 400 uM after 14 days measured per gm of dry weight by LC-MS analysis; assay type: ADME; settings: 336 h; summary of the method: as §1
[24] = system: Root; test: Drug metabolism in Geranium molle root assessed as transformation to p-coumaric acid at 400 uM after 14 days measured per gm of dry weight by LC-MS analysis; assay type: ADME; settings: 336 h; summary of the method: as §1
[25] = system: Shoot; test: Drug metabolism in Geranium molle shoot assessed as transformation to pratensein at 400 uM after 14 days measured per gm of dry weight by LC-MS analysis; assay type: ADME; settings: 336 h; summary of the method: as §1
[26] = system: Shoot; test: Drug metabolism in Silene noctiflora shoot assessed as transformation to pratensein at 400 uM after 14 days measured per gm of dry weight by LC-MS analysis; assay type: ADME; settings: 336 h; summary of the method: as §2
[27] = system: Root; test: Drug metabolism in Echinochloa crus-galli (barnyard grass) root assessed as transformation to p-coumaric acid at 20 uM after 14 days measured per gm of dry weight by LC-MS analysis; assay type: ADME; settings: 336 h; summary of the method: as §1
[28] = system: Root; test: Drug metabolism in Geranium molle root assessed as transformation to sissotrin at 20 uM after 14 days measured per gm of dry weight by LC-MS analysis; assay type: ADME; settings: 336 h; summary of the method: as §1
[29] = system: Root; test: Drug metabolism in Echinochloa crus-galli (barnyard grass) root assessed as transformation to dihydrobiochanin A at 400 uM after 14 days measured per gm of dry weight by LC-MS analysis; assay type: ADME; settings: 336 h; summary of the method: as §1
[30] = system: Shoot; test: Drug metabolism in Silene noctiflora shoot assessed as transformation to dihydrobiochanin A at 400 uM after 14 days measured per gm of dry weight by LC-MS analysis; assay type: ADME; settings: 336 h; summary of the method: as §1
[31] = system: Shoot; test: Drug metabolism in Geranium molle shoot assessed as transformation to pratensein at 20 uM after 14 days measured per gm of dry weight by LC-MS analysis; assay type: ADME; settings: 336 h; summary of the method: as §1
[32] = system: Lolium perenne; test: Phytotoxicity against Lolium perenne (perennial ryegrass) assessed as root growth inhibition at 100 to 400 uM after 2 weeks by agar medium bioassay; assay type: functional, organism-based; summary of the method: as §4

For COc1ccc(-c2coc3cc(O)cc(O)c3c2=O)cc1 [BIOCHANIN], the Drug metabolism [1] was 0.13 µmol, the Drug metabolism [2] was 0.12 µmol and the Drug metabolism [3] was 0.38 µmol. For the same compound, the Drug metabolism [4] was 0.07 µmol, the Drug uptake [5] was 11.46 µmol and the Drug metabolism [6] was 0.05 µmol. The Drug metabolism [7] was 0.66 µmol, the Drug metabolism [8] was 0.24 µmol and the EC25 [9] was 5.2 µM. It also gave an EC50 [9] of 35.8 µM, a Drug metabolism [10] of 0.08 µmol and a Drug uptake [11] of 1.75 µmol. For the same compound, the Drug uptake [12] was 1 µmol, the Drug metabolism [13] was 0.01 µmol and the Activity [14] was “inactive”. The Drug metabolism [15] was 0 µmol, the Drug metabolism [16] was 2.41 µmol and the EC25 [17] was > 400 µM. The EC50 [17] was > 400 µM, the Drug uptake [18] was 9.93 µmol and the Drug metabolism [19] was 0.38 µmol. For the same compound, the Drug uptake [20] was 2.13 µmol, the Drug metabolism [21] was 0 µmol and the Drug uptake [22] was 4.65 µmol. The Drug metabolism [23] was 0.27 µmol, the Drug metabolism [24] was 0.05 µmol and the Drug metabolism [25] was 0.05 µmol. The Drug metabolism [26] was 0.06 µmol, the Drug metabolism [27] was 0.15 µmol and the Drug metabolism [28] was 36.06 µmol. For the same compound, the Drug metabolism [29] was 0.27 µmol, the Drug metabolism [30] was 0.02 µmol and the Drug metabolism [31] was 0.02 µmol. The Activity [32] was “inactive”.
